Active and inactive are the calls of the source. The rule behind the calls is not given here.
Assays:
Sus scrofa = species on record: Sus scrofa; test: Inhibition of pig brain microtubule assembly at 100 uM
In short: (§1)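 Microtubule protein purified from fresh porcine brain by repeated polymerization/depolymerization cycles in 100 mM MES, 1 mM EGTA, 0.5 mM MgCl2, 1 mM GTP, 1 mM 2-mercaptoethanol, pH 6.5; 1.3 mg/mL protein; DMSO-dissolved sample (final DMSO <2%); assembly followed by turbidity at 400 nm, 37 °C.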

Oocyte = test: Inhibition of 1-methyladenine-stimulated meiotic maturation in Asterina pectinifera immature oocytes assessed as germinal vesicle breakdown at 100 uM after 60 mins; format: functional, cell-based; settings: Patiria pectinifera
In short: (§2)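 Immature oocytes from wild-caught Asterina pectinifera ovaries, 100 cells/mL; DMSO-dissolved sample added, held on ice 10 min, then 1-MeAde (1.25 µM, as added) added; incubated 20 °C for 60 min; germinal vesicle state scored under inverted microscope.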

[1] = Inhibition of pig brain microtubule assembly; parameters: species or system Sus scrofa; in short: as §1
[2] = Inhibition of 1-methyladenine-stimulated meiotic maturation in Asterina pectinifera immature oocytes assessed as germinal vesicle breakdown after 60 mins; format: functional, cell-based, Patiria pectinifera; settings: oocyte; in short: as §2

| Compound | Activity (Sus scrofa) | Activity (Oocyte) | IC50 [1] [µM] | IC50 [2] [µM] |
| --- | --- | --- | --- | --- |
| COc1cc(Br)cc(Br)c1Oc1cc(Br)cc(Br)c1O | inactive | inactive |  |  |
| COc1cc(Br)cc(Br)c1Oc1c(Br)ccc(Br)c1O | inactive | inactive |  |  |
| Oc1c(Br)cc(Br)cc1Oc1c(Br)cc(Br)c(Br)c1O |  |  | 33.5 | 4.2 |
| COc1cc(Br)cc(Br)c1Oc1cc(Br)cc(Br)c1OC | inactive | inactive |  |  |
| COc1c(Br)c(Br)cc(Br)c1Oc1cc(Br)cc(Br)c1O | inactive | inactive |  |  |
| COc1c(Br)c(Br)c(Br)c(Br)c1Oc1cc(Br)cc(Br)c1O | inactive | inactive |  |  |
| Oc1c(Br)cc(Br)cc1Oc1ccc(Br)cc1Br | inactive | inactive |  |  |
| Oc1c(Br)cc(Br)cc1Oc1c(O)c(Br)c(Br)c(Br)c1Br |  |  | 29.6 | 3.6 |
| COc1cc(Br)c(Br)c(Br)c1Oc1cc(Br)cc(Br)c1O | inactive | inactive |  |  |
| Oc1cc(Br)c(Br)c(Br)c1Oc1c(Br)ccc(Br)c1O |  |  | 20.9 | 4.2 |
| COc1cc(Br)c(Br)c(Br)c1Oc1cc(Br)cc(Br)c1OC | inactive | inactive |  |  |

Reference: ChEMBL document CHEMBL1146516, “Isolation and characterization of polybrominated diphenyl ethers as inhibitors of microtubule assembly from the marine sponge Phyllospongia dendyi collected at Palau” (J Nat Prod, 2004)
